Reference: ChEMBL document CHEMBL4706573, “Synthesis and evaluation of thiophene based small molecules as potent inhibitors of Mycobacterium tuberculosis” (Eur J Med Chem, 2020)
Values after ≈ are worked out from the molar mass of the structure shown. Active and inactive are the calls of the source. No cut-off for these calls is given here.

Tests used:
[1] = test system: Mycobacterium tuberculosis; assay: Antimycobacterial activity against Mycobacterium tuberculosis expressing pMV306-pks13 after 10 to 14 days; format: functional, organism-based; settings: time 10-14 day
Summary of the method: (§1)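 MIC99 determined in whole cells, tested in triplicate with INH as the positive control. Strains were wild-type, pMV306, pMV306-pks13 and INH-resistant mc2 497. Susceptibility was scored relative to the parental strain: S where the MIC99 was at most 2x the parental MIC99.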

[2] = test system: Mycobacterium tuberculosis; assay: Antimycobacterial activity against early-logarithmic cultures of Mycobacterium tuberculosis H37Rv assessed as bacterial killing at 10 times MIC99 incubated for 7 days followed by 10-fold serial dilution and measured after 2 to 4 weeks; format: functional; settings: time 2-5 weeks
Summary of the method: (§2)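 Early-logarithmic culture (OD600nm ~0.2) exposed to 10x MIC99 for 7 days. Bacteria then counted as CFU and compared with untreated samples. INH used as control.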

[3] = test system: Mycobacterium tuberculosis; assay: Antimycobacterial activity against Mycobacterium tuberculosis infected in human THP-1 cells assessed as reduction in intracellular bacterial growth at 10 times MIC99 incubated for 4 days followed by 10-fold serial dilution and measured after 3 to 4 weeks relative to control; format: functional; settings: time 32 day
Summary of the method: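 THP-1 cells infected and then washed twice with 1x PBS. Infected macrophages overlaid with RPMI containing drug for 4 days. Lysed on day 0 and day 4 with 1x PBST (0.1% Triton X-100). Tenfold serial dilutions plated on MB 7H11 agar, incubated at 37 °C for 3-4 weeks, then CFU counted. INH used as control.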

[4] = test system: Mycobacterium tuberculosis; assay: Antimycobacterial activity against Mycobacterium tuberculosis H37Rv after 10 to 14 days; format: functional; settings: time 10-14 day; summary of the method: as §1
THP-1 = assay: Cytotoxicity against human THP-1 cells assessed as reduction in cell viability measured after 96 hrs by WST1 assay; format: cell-based; settings: thp-1, 96 h
Summary of the method: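 THP-1 cells seeded at 20,000/well with 20 ng/ml PMA for 48 h. Cells then washed and rested 24 h in RPMI with 10% FBS. Drug dilutions in RPMI complete medium added in triplicate for 96 h. Viability read by WST-1 reagent after a 30 min incubation.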

[5] = test system: Mycobacterium tuberculosis; assay: Antimycobacterial activity against Mycobacterium tuberculosis expressing pMV306 after 10 to 14 days; format: functional, organism-based; settings: time 10-14 day; summary of the method: as §1
[6] = test system: Mycobacterium tuberculosis; assay: Antimycobacterial activity against Mycobacterium tuberculosis H37Rv assessed as FICI in presence of rifampicin by checkerboard assay; format: functional
Summary of the method: (§3)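 Two-drug checkerboard: lead compound serially diluted twofold along one axis, cross-diluted twofold with a TB drug (RIF, INH, LEVO, BDQ or PA-824) to form combinations. FICI calculated for each combination.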

[7] = test system: Mycobacterium tuberculosis; assay: Antimycobacterial activity against early-logarithmic cultures of Mycobacterium tuberculosis H37Rv assessed as reduction in bacterial load at 10 times MIC99 incubated for 7 days followed by 10-fold serial dilution and measured after 2 to 4 weeks; format: functional; settings: time 2-5 weeks; summary of the method: as §2
[8] = test system: Mycobacterium tuberculosis; assay: Antimycobacterial activity against Mycobacterium tuberculosis H37Rv assessed as FICI in presence of bedaquiline by checkerboard assay; format: functional; summary of the method: as §3
[9] = test system: Mycobacterium tuberculosis; assay: Antimycobacterial activity against Mycobacterium tuberculosis H37Rv assessed as FICI in presence of levofloxacin by checkerboard assay; format: functional; summary of the method: as §3
[10] = test system: Mycobacterium tuberculosis; assay: Antimycobacterial activity against Mycobacterium tuberculosis H37Rv assessed as FICI in presence of isoniazid by checkerboard assay; format: functional; summary of the method: as §3
[11] = test system: Mycobacterium tuberculosis; assay: Ratio of MIC99 for antimycobacterial activity against Mycobacterium tuberculosis H37Rv to MIC99 for antimycobacterial activity against Mycobacterium tuberculosis H37Rv in presence of bedaquiline; format: functional; summary of the method: as §3
[12] = test system: Mycobacterium tuberculosis; assay: Antimycobacterial activity against Mycobacterium tuberculosis H37Rv assessed as FICI in presence of pretomanid by checkerboard assay; format: functional; summary of the method: as §3
[13] = Inhibition of N-terminal His-tagged Mycobacterium tuberculosis PtpB expressed in Escherichia coli BL21 (DE3)-CodonPlus cells using DiFMUP as substrate measured after 45 mins by spectrofluorimetric method
[14] = test system: Mycobacterium tuberculosis; assay: Antimycobacterial activity against Mycobacterium tuberculosis H37Ra measured up to 7 days; format: functional; settings: 168 h, time day <=7
[15] = test system: Mycobacterium tuberculosis; assay: Antimycobacterial activity against Mycobacterium tuberculosis H37Rv; format: functional

SMILES	MIC99 [4] [µM]	Activity (THP-1) [µM]	further results
NNC(=O)c1ccncc1 [ISONIAZID]	0.19 (≈ 0.0261 µg/mL)	> 50	Activity [1]: Active; Activity [2]: >4 log10CFU; fold change (FC) [3]: 200; Activity [5]: Active
CCOC(=O)c1cc(-c2ccccc2)sc1NC(=O)NC(C)C	1.56 (≈ 0.519 µg/mL)	> 50	–
CCOC(=O)c1cc(-c2ccccc2)sc1NC(=O)c1ccc(C)cc1	> 10	> 50	–
COC(=O)c1cc(-c2ccc(F)cc2)sc1NC(=O)NC1CC1	> 10	> 50	–
CCOC(=O)c1cc(-c2ccccc2)sc1NC(=O)c1ccccc1	> 10	> 50	–
CCOC(=O)c1cc(-c2ccccc2)sc1NC(=O)c1cccnc1	> 10	> 50	–
COC(=O)c1ccsc1NC(=O)CCl	0.19 (≈ 0.0444 µg/mL)	> 50	fractional inhibitory concentration index (FICI) [6]: 0.75; FC [7]: 10; fractional inhibitory concentration index (FICI) [8]: 0.5; Activity [1]: Active; fractional inhibitory concentration index (FICI) [9]: 0.562; fold change (FC) [3]: 2.5; Activity [5]: Active; fractional inhibitory concentration index (FICI) [10]: 0.75; Ratio [11]: 4; fractional inhibitory concentration index (FICI) [12]: 1
COC(=O)c1cc(-c2ccc(F)cc2)sc1NC(=O)N1CCCCC1	> 10	> 50	–
CCOC(=O)c1cc(-c2ccccc2)sc1NC(=O)N1CCN(C)CC1	> 10	> 50	–
CCOC(=O)c1cc(-c2ccccc2)sc1NC(=O)N1CCCC1	> 10	> 50	–
COC(=O)c1cc(-c2ccc(F)cc2)sc1NC(=O)N1CCCC1	> 10	> 50	–
COC(=O)c1cc(-c2ccccc2)sc1NC(=O)CCl	0.19 (≈ 0.0589 µg/mL)	> 50	fractional inhibitory concentration index (FICI) [6]: 0.625; FC [7]: 10; fractional inhibitory concentration index (FICI) [8]: 0.25; Activity [1]: Active; fractional inhibitory concentration index (FICI) [9]: 0.562; fold change (FC) [3]: 5; Activity [5]: Active; fractional inhibitory concentration index (FICI) [10]: 0.562; Ratio [11]: 8; fractional inhibitory concentration index (FICI) [12]: 0.625
COC(=O)c1cc(-c2ccc(F)cc2)sc1NC(=O)NC(C)C	> 10	> 50	–
O=C(O)C(=O)N(Cc1cccc(Cl)c1)Cc1ccc(S(=O)(=O)NCCC(c2ccccc2)c2ccccc2)s1	–	–	IC50 [13]: 400 nM
CCOC(=O)c1cc(-c2ccccc2)sc1NC(=O)N1CCCCC1	> 10	> 50	–
CCOC(=O)c1cc(-c2ccccc2)sc1NC(=O)Nc1ccccc1	> 10	> 50	–
CO[C@H]1/C=C/O[C@@]2(C)Oc3c(C)c(O)c4c(O)c(c(/C=N/N5CCN(C)CC5)c(O)c4c3C2=O)NC(=O)/C(C)=C\C=C\[C@H](C)[C@H](O)[C@@H](C)[C@@H](O)[C@@H](C)[C@H](OC(C)=O)[C@@H]1C [RIFAMPIN]	0.007 (≈ 0.00576 µg/mL)	–	–
CCOC(=O)c1cc(-c2ccccc2)sc1NC(=O)c1ccc(F)cc1	> 10	> 50	–
CCOC(=O)c1cc(-c2ccccc2)sc1NC(=O)NCc1ccccc1	> 10	> 50	–
CCOC(=O)c1cc(-c2ccccc2)sc1NC(=O)NC1CC1	1.56 (≈ 0.515 µg/mL)	> 50	–

SMILES	MIC99 [4] [µM]	Activity (THP-1) [µM]	further results
CCOC(=O)c1cc(-c2ccccc2)sc1NC(=O)N(CC)CC	3.12 (≈ 1.08 µg/mL)	> 50	–
CCOC(=O)c1cc(-c2ccccc2)sc1NC(=O)c1ccc(C#N)cc1	> 10	> 50	–
COC(=O)c1cc(-c2ccc(C(F)(F)F)cc2)sc1NC(=O)CCl	0.39 (≈ 0.147 µg/mL)	> 50	Activity [1]: Active; Activity [5]: Active
CCOC(=O)c1cc(-c2ccccc2)sc1NC(=O)NC	> 10	> 50	–
COC(=O)c1cc(-c2cc(F)cc(F)c2)sc1NC(=O)CCl	0.78 (≈ 0.27 µg/mL)	> 50	Activity [1]: Active; Activity [5]: Active
CCOC(=O)c1cc(-c2ccccc2)sc1NC(=O)N1CCOCC1	> 10	> 50	–
CCOC(=O)c1cc(-c2ccccc2)sc1NC(C)=O	> 10	> 50	–
COc1ccc([C@@H](c2ccc(OCCN(C(C)C)C(C)C)cc2)c2cccs2)cc1	–	–	MIC [14]: 3.12 µM (≈ 1.32 µg/mL)
CCOC(=O)c1c(NC(=O)c2c(F)c(F)c(F)c(F)c2F)sc(C(N)=O)c1C	–	–	MIC [15]: 0.5 µM (≈ 0.211 µg/mL)
CCOC(=O)c1cc(-c2ccccc2)sc1NC(=O)Cc1ccccc1	> 10	> 50	–
COC(=O)c1cc(-c2cc3ccccc3s2)sc1NC(=O)CCl	0.78 (≈ 0.285 µg/mL)	> 50	Activity [1]: Active; Activity [5]: Active
CCOC(=O)c1c(NC(=O)c2c(F)c(F)c(F)c(F)c2F)sc2c1CCCCC2	–	–	MIC [15]: 1 µM (≈ 0.433 µg/mL)
CCOC(=O)c1cc(-c2ccccc2)sc1NC(=O)CBr	0.78 (≈ 0.287 µg/mL)	> 50	Activity [1]: Active; Activity [5]: Active
CCOC(=O)c1cc(-c2ccccc2)sc1NC(=O)N(C)C	> 10	> 50	–
COC(=O)c1cc(-c2cccc(F)c2)sc1NC(=O)CCl	0.19 (≈ 0.0623 µg/mL)	> 50	Activity [1]: Active; Activity [5]: Active
CCN(CC)C(=O)Nc1sc(-c2ccc(F)cc2)cc1C(=O)OC	> 10	> 50	–
COC(=O)c1cc(-c2ccc(F)cc2)sc1NC(=O)CCl	0.78 (≈ 0.256 µg/mL)	> 50	Activity [1]: Active; Activity [5]: Active
CCOC(=O)c1cc(-c2ccccc2)sc1NC(N)=O	> 10	> 50	–
CCOC(=O)c1cc(-c2ccccc2)sc1N	> 10	> 50	–
